As usually defined, the inhibition is how much of the control response was suppressed.

Common to all, as to type: functional
Experiment [1] is filed under the species Rattus norvegicus. Nature of the experiment: Proliferative activity on the of rat calvaria osteoblasts at concentration of 10e-5 M. Put shortly: (§1)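 SD rat calvarial osteoblasts plated at 2 × 10⁴ cells/well and exposed to a range of bisphosphonate concentrations for 72 h. Proliferation read by MTT, absorbance at 492 nm. Proliferative ratio (%) = (treated − control)/control × 100. Mean ± SE, n = 3.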

For experiment [2], the species on record is Rattus norvegicus. Nature of the experiment: Proliferative activity on the of rat calvaria osteoblasts at concentration of 10e-7 M. Summed up: as §1
The nature of experiment [3]: Inhibitory ratio of osteoclast precursor cells at concentration of 10e-7 M by staining with tartrate-resistant acid […]. Summed up: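 Osteoclast precursor cells plated at 5 × 10⁴ cells/well and cultured 8 days with or without bisphosphonate at 10^-7 M. Cells then TRAP-stained, and positive cells with three or more nuclei counted. Inhibitory ratio (%) = (control count − treated count)/control count × 100. Mean ± SE, n = 5.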

Experiment [4] is filed under the species Rattus norvegicus. Nature of the experiment: Proliferative activity on the of rat calvaria osteoblasts at concentration of 10e-6 M. Summed up:
as §1

The species named for experiment [5] is Rattus norvegicus. Description: Proliferative activity on the of rat calvaria osteoblasts at concentration of 10e-8 M. Summed up: as §1
The target of experiment [6] is T1, Alkaline phosphatase, tissue-nonspecific isozyme (Rattus norvegicus) (UniProt P08289).
T1 sequence (whole entry): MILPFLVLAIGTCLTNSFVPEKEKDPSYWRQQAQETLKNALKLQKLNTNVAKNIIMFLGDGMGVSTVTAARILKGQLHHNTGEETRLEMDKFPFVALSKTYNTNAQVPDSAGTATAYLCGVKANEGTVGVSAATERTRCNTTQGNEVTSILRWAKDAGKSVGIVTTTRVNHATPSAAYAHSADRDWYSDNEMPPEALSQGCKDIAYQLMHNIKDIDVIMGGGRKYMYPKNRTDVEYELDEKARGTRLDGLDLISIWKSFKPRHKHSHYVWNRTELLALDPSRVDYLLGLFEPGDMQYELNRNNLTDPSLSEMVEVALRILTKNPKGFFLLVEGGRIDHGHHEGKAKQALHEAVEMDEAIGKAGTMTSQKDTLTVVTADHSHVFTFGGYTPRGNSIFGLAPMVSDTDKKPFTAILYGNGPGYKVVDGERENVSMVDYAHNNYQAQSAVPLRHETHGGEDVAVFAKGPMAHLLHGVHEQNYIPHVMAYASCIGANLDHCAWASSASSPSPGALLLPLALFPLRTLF
Description: Inhibitory activity of Alkaline phosphatase was determined at concentration of 10e-8 M using p-nitrophenylphosphate as the substrate. Summed up: (§2)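 Primary osteoblast-enriched cells from newborn Sprague-Dawley rat calvaria, cultured in DMEM at 37 °C under 5% CO2. Seeded at 5 × 10³ cells/well and exposed to test agent for 72 h. Alkaline phosphatase activity measured with p-nitrophenylphosphate substrate. Values normalized to viable cell number from the MTT assay. Mean ± SE, n = 5.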

A short description of experiment [7]: Inhibitory activity of bone gamma-carboxyglutamate (gla) protein (osteocalcin) was determined at concentration of 10e-8 M in cell lysates. Put shortly:
(§3)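 Newborn Sprague-Dawley rat calvarial osteoblast-enriched cultures seeded at 5 × 10³ cells/well and treated for 72 h. Osteocalcin measured in cell lysates by radioimmunoassay. Normalized to viable cell number from MTT. Mean ± SE, n = 5.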

Experiment [8] can be described thus: Inhibitory activity of bone gamma-carboxyglutamate (gla) protein (osteocalcin) was determined at concentration of 10e-6 M in cell lysates. Summed up:
as §3

Experiment [9] deals with T1, Alkaline phosphatase, tissue-nonspecific isozyme (Rattus norvegicus). Description: Inhibitory activity of Alkaline phosphatase was determined at concentration of 10e-9 M using p-nitrophenylphosphate as the substrate. Summed up:
as §2

Experiment [10] shares this target. Nature of the experiment: Inhibitory activity of Alkaline phosphatase was determined at concentration of 10e-7 M using p-nitrophenylphosphate as the substrate. Put shortly:
as §2

Experiment [11] is described as follows: Inhibitory activity of bone gamma-carboxyglutamate (gla) protein (osteocalcin) was determined at concentration of 10e-9 M in cell lysates. Put shortly:
as §3

The target in experiment [12] is T1, Alkaline phosphatase, tissue-nonspecific isozyme (Rattus norvegicus). Description: Inhibitory activity of Alkaline phosphatase was determined at concentration of 10e-6 M using p-nitrophenylphosphate as the substrate. Put shortly:
as §2

A short description of experiment [13]: Inhibitory activity of bone gamma-carboxyglutamate (gla) protein (osteocalcin) was determined at concentration of 10e-7 M in cell lysates. Summed up: as §3

`COc1cccc(C(=O)NCCCC(O)(P(=O)([O-])O)P(=O)([O-])O)c1.[Na+].[Na+]`: the Proliferation in the experiment filed under Rattus norvegicus [1] was 0.7%; in the experiment listed under Rattus norvegicus [2] it was -12.4%; in the experiment filed under Rattus norvegicus [4], -5.5%; in the experiment filed under Rattus norvegicus [5], 3.7%. For the same molecule, the inhibition at 0.1 µM in experiment [3] was determined as 34.2%.
As to `COc1cccc(C(=O)NCCC(O)(P(=O)([O-])O)P(=O)([O-])O)c1OC.[Na+].[Na+]`, the Activity in [6] turned out to be 0.75; in [7] it was 4.73; in [8] it was 11.7; in experiment [9] it was 0.56; in [10], 2.15; in experiment [11], 4.07. The Activity came to 3.6 in experiment [12] and 8.63 in experiment [13]. Moreover, the Proliferation is 35.2% in the experiment filed under Rattus norvegicus [1], 74.4% in the experiment filed under Rattus norvegicus [2], 47.4% in the experiment listed under Rattus norvegicus [4] and 26.6% in the experiment listed under Rattus norvegicus [5]. In [3], the inhibition at 0.1 µM turned out to be 68.1%.
On to `O=C(NCCC(O)(P(=O)(O)O)P(=O)(O)O)c1ccccc1`, for which, in experiment [3], the inhibition at 0.1 µM came out at 9.5%.
As for `COc1ccc(C(=O)NCCCCCC(O)(P(=O)(O)O)P(=O)(O)O)cc1`, in experiment [3], the inhibition at 0.1 µM worked out at 39%.
Still for that read-out and setting: the value for `Cc1ccc(C(=O)NCCC(O)(P(=O)(O)O)P(=O)(O)O)cc1` was 30.4%.
Take `COc1cccc(C(=O)NCCC(O)(P(=O)([O-])O)P(=O)([O-])O)c1.[Na+].[Na+]`: the Proliferation was 8.9% in the experiment listed under Rattus norvegicus [1], -5.5% in the experiment listed under Rattus norvegicus [2], 7.1% in the experiment listed under Rattus norvegicus [4] and 0.6% in the experiment listed under Rattus norvegicus [5]. In addition, in experiment [3], the inhibition at 0.1 µM turned out to be 26.9%.
The like results for `O=C(NCCC(O)(P(=O)([O-])O)P(=O)([O-])O)c1ccc2c(c1)OCO2.[Na+].[Na+]` were, in that order, 9.3%, -7.3%, -8.3%, -0.2% and 60.2%.
Take `Cc1ccccc1C(=O)NCCCCCC(O)(P(=O)(O)O)P(=O)(O)O`: the inhibition at 0.1 µM in experiment [3] was 9.4%.
The same measure, in the same setting: then `O=C(NCCCC(O)(P(=O)(O)O)P(=O)(O)O)c1ccccc1`, with 35.6%; and `O=C(NCCCCCC(O)(P(=O)(O)O)P(=O)(O)O)c1cccc(Cl)c1`, with 15.9%; and `Cc1ccccc1C(=O)NCCCC(O)(P(=O)(O)O)P(=O)(O)O`, with 30.3%.
As for `COc1cc([N+](=O)[O-])cc(C(=O)NCCC(O)(P(=O)([O-])O)P(=O)([O-])O)c1OC.[Na+].[Na+]`, the Proliferation is on record as 17.7% in the experiment filed under Rattus norvegicus [1], 21.4% in the experiment listed under Rattus norvegicus [2], -1.5% in the experiment filed under Rattus norvegicus [4] and -0.8% in the experiment listed under Rattus norvegicus [5]. Further, the inhibition at 0.1 µM in experiment [3] was determined as 64.4%.

These data come from ChEMBL document CHEMBL1139574, “Synthesis and biological evaluation of novel bisphosphonates with dual activities on bone in vitro” (2005).
